# Source: ChEMBL document CHEMBL1123888, “Aldosterone antagonists. 2. Synthesis and biological activities of 11,12-dehydropregnane derivatives” (J Med Chem, 1987)
# Active and inactive are the calls of the source. The rule behind the calls is not given here.
# Experiments:
# [1] = target: T1, Mineralocorticoid receptor (Rattus norvegicus) (UniProt P22199); assay: In vivo relative Mineralocorticoid activity in Male Sprague-Dawley rats; assay type: functional, organism-based
# T1 sequence (whole entry): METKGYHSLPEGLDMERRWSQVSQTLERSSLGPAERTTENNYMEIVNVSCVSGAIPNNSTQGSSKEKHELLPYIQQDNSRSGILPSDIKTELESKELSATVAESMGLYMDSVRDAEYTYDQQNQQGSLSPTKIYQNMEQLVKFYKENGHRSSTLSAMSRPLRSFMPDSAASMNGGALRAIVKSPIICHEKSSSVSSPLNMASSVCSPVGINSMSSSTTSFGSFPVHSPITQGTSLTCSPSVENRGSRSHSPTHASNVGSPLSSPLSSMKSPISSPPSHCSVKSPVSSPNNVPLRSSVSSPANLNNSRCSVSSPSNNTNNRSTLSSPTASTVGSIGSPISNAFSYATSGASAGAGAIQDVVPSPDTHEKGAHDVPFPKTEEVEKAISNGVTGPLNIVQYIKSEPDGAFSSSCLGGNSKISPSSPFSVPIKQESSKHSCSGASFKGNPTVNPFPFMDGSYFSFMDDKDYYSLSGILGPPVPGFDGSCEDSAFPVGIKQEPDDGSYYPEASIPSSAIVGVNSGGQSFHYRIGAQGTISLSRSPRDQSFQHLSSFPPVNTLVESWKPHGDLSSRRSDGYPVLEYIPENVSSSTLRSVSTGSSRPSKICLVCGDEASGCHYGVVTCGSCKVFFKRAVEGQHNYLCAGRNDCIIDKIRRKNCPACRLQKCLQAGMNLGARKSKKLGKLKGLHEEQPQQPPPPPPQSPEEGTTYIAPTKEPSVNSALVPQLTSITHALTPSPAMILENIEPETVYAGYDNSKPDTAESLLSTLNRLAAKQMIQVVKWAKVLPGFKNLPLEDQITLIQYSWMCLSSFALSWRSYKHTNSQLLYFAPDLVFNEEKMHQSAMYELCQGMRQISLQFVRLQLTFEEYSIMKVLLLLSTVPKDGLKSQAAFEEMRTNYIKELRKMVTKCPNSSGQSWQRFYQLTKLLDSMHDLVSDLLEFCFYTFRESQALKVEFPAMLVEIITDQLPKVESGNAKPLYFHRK
# [2] = target: T1, Mineralocorticoid receptor (Rattus norvegicus); assay: Relative binding affinity against Mineralocorticoid Receptor in Male Sprague-Dawley rats
# Procedure, shortened: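 Renal cytosol from male Sprague-Dawley rats (4-8 weeks) adrenalectomized bilaterally 1 or 2 days earlier. Incubated with various competitor concentrations and about 1 nM [3H]aldosterone, for 42-48 h at 0 °C or 100-120 min at 25 °C. Charcoal (DCC) separation of bound and free.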
# [3] = target: T1, Mineralocorticoid receptor (Rattus norvegicus); assay: Antagonist activity against Mineralocorticoid receptor after oral administration in Male Sprague Dawley rats; (-) = negative; assay type: functional, organism-based
# Procedure, shortened: (§1)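 Male rats were bilaterally adrenalectomized (bioassay modified from Kagawa). Ald (1 µg/kg) was given sc, immediately followed by test compound in sesame oil sc or orally. Urine was collected from 2 to 6 h after steroid. Potency came from the urinary Na/K ratio of sample versus control, with 95% confidence limits.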
# [4] = target: T2, Progesterone receptor (Rattus norvegicus) (UniProt Q63449); assay: Relative binding affinity against progesterone receptor determined in rat […] cytosol using [3H]DHT as ligand
# T2 sequence (whole entry): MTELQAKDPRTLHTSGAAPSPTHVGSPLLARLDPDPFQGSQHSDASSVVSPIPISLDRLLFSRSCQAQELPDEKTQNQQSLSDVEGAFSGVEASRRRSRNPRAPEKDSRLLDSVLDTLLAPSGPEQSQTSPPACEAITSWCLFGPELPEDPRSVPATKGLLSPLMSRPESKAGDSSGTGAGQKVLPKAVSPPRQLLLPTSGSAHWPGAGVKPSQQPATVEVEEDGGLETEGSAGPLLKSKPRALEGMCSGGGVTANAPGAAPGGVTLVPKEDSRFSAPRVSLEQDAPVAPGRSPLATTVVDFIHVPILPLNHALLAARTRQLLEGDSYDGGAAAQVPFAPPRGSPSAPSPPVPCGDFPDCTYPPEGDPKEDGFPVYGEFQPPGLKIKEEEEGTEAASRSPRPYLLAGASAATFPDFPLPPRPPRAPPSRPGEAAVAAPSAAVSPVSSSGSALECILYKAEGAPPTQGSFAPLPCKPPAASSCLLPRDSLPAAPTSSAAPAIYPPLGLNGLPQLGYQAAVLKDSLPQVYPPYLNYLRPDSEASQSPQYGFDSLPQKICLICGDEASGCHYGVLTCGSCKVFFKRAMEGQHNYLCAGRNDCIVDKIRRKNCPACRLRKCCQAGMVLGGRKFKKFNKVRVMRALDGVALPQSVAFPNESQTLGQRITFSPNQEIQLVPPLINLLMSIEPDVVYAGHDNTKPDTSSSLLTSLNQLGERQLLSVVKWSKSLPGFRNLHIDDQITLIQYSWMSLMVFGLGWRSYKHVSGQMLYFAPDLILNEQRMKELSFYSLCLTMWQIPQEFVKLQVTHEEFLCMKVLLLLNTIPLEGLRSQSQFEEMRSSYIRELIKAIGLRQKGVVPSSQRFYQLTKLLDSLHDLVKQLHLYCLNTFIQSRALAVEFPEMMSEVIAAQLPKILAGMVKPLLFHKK
# [5] = target: T1, Mineralocorticoid receptor (Rattus norvegicus); assay: Relative binding affinity to the rat mineralocorticoid receptor determined in rat renal cytosol using [3]Ald as ligand
# Procedure, shortened: (§2)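 Renal cytosol came from male Sprague-Dawley rats (4-8 weeks) adrenalectomized bilaterally 1 or 2 days earlier. It was incubated with various competitor concentrations and about 1 nM [3H]Ald for 42-48 h at 0 °C or 100-120 min at 25 °C. Bound and free steroid were separated by DCC.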
# [6] = target: T1, Mineralocorticoid receptor (Rattus norvegicus); assay: Relative binding affinity against mineralocorticoid receptor determined in rat renal cytosol using [3]Ald as ligand; procedure, shortened: as §2
# [7] = target: T1, Mineralocorticoid receptor (Rattus norvegicus); assay: Antagonist activity against Mineralocorticoid receptor was determined after subcutaneous administration in Male Sprague Dawley rats; assay type: functional, organism-based; procedure, shortened: as §1
# [8] = target: T1, Mineralocorticoid receptor (Rattus norvegicus); assay: Antagonist activity against Mineralocorticoid receptor after po administration in Male Sprague Dawley rats; (+) =positive; assay type: functional, organism-based; settings: filed as antagonist; procedure, shortened: as §1
# [9] = target: T1, Mineralocorticoid receptor (Rattus norvegicus); assay: Relative potency compared to Aldosterone;Range is 1.2-1.6; assay type: functional
# [10] = target: T1, Mineralocorticoid receptor (Rattus norvegicus); assay: Antagonist activity against Mineralocorticoid receptor after oral administration in Male Sprague Dawley rats; (+) =positive; assay type: functional, organism-based; settings: filed as antagonist; procedure, shortened: as §1
# Rattus norvegicus = species: Rattus norvegicus; assay: Displacement of [3H]promegestone from progestin receptor of rat uterine cytosol at 0 degree Centigrade
# Procedure, shortened: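 Uteri from estradiol-primed rats supplied the cytosol. It was incubated with various competitor concentrations and about 1 nM [3H]promegestone for 16-20 h at 0 °C. Bound and free steroid were separated by DCC. RBA (progesterone = 100%) = 100 × ratio of the 50%-inhibition concentrations of standard and competitor.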
# [11] = target: T1, Mineralocorticoid receptor (Rattus norvegicus); assay: (§3) Relative anti-mineralocorticoid potency compared to Spironolactone after oral administration; assay type: functional, organism-based; procedure, shortened: as §1
# [12] = target: T1, Mineralocorticoid receptor (Rattus norvegicus); assay: Antagonist activity against Mineralocorticoid receptor after subcutaneous administration in Male Sprague Dawley rats; (+) =positive; assay type: functional, organism-based; settings: filed as antagonist; procedure, shortened: as §1
# [13] = target: T3, Androgen receptor (Rattus norvegicus) (UniProt P15207); assay: Relative anti-androgenic activity as suppressive effect on weight increase of ventral prostate in castrated immature rats given testosterone propionate (95% confidence limit); assay type: functional; settings: Prostate gland
# T3 sequence (whole entry): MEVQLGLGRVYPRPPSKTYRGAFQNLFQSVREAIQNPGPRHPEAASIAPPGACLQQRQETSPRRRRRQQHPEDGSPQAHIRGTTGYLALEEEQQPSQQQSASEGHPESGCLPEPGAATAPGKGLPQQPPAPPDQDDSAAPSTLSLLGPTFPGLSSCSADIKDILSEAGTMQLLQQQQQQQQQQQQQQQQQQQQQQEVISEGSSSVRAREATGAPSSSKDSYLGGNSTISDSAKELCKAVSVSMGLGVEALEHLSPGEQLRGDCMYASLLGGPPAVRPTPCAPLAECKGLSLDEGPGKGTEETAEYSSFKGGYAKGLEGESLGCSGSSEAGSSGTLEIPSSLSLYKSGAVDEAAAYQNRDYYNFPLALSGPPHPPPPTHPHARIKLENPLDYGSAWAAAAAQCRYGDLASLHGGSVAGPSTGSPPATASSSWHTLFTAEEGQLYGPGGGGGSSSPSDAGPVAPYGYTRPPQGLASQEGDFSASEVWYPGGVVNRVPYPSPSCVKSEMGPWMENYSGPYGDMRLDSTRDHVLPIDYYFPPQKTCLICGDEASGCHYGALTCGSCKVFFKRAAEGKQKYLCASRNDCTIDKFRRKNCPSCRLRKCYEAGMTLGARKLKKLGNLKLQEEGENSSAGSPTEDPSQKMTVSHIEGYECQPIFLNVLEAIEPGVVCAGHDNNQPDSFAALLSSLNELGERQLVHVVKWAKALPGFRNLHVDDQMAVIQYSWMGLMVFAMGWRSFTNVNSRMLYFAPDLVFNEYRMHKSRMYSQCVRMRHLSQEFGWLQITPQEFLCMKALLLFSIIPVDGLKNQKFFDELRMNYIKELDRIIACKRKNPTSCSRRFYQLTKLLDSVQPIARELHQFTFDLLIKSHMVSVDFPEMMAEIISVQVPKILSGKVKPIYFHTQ
# Procedure, shortened: (§4)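 Male Sprague-Dawley rats (3 weeks old) were castrated 3 days earlier. […] Suppression of accessory sex organ weight gain gave relative antiandrogenic activity.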
# [14] = target: T3, Androgen receptor (Rattus norvegicus); assay: Relative anti-androgenic activity as suppressive effect on weight increase of seminal vesicle in castrated immature rats given testosterone propionate (95% confidence limit); assay type: functional; procedure, shortened: as §4
# [15] = target: T1, Mineralocorticoid receptor (Rattus norvegicus); assay: Antagonist activity against Mineralocorticoid receptor after po administration in Male Sprague Dawley rats; (-) = negative; assay type: functional, organism-based; procedure, shortened: as §1
# [16] = target: T1, Mineralocorticoid receptor (Rattus norvegicus); assay: as §3; assay type: functional, organism-based; procedure, shortened: as §1; remark: listed apart in the source
# [17] = target: T3, Androgen receptor (Rattus norvegicus); assay: Relative anti-androgenic activity as suppressive effect on weight increase of ventral prostate in castrated immature rats given testosterone propionate; assay type: functional; settings: Prostate gland; procedure, shortened: as §4
# [18] = target: T1, Mineralocorticoid receptor (Rattus norvegicus); assay: Relative potency compared to Aldosterone; Range is 177-1340; assay type: functional
# [19] = target: T1, Mineralocorticoid receptor (Rattus norvegicus); assay: Agonist activity against Mineralocorticoid receptor was determined after subcutaneous administration in Male Sprague Dawley rats; (+) =positive; assay type: functional, organism-based; settings: filed as agonist
# [20] = target: T1, Mineralocorticoid receptor (Rattus norvegicus); assay: Relative binding affinity against Mineralocorticoid receptor in Male Sprague-Dawley rats; procedure, shortened: as §2
structure (smiles),measurement,setting,value
C[C@]12CC[C@H]3[C@@H](CCC4=CC(=O)CC[C@@]43C)[C@@H]1CC[C@@H]2C(=O)CO,Relative activity,[1],1
same,RBA,[2],58%
CC12C=CC(=O)C=C1C1CC1C1C2C=CC2(C)C1C1CC1[C@@]21CCC(=O)O1 (some centres not stated),Activity,[3],inactive
same,RBA,[4],150%
same,RBA,[5],480%
same,RBA,[6],250%
same,Activity,[7],inactive
same,Activity,[8],Antagonist
same,Relative potency,[9],1.2
CC12C=CC(=O)C=C1C=CC1C2C=CC2(C)C1CC[C@@]21CCC(=O)O1 (some centres not stated),Activity,[10],Antagonist
same,RBA,[5],20%
same,RBA,Rattus norvegicus,1.6%
same,RBA,[6],22%
same,Relative potency,[11],0.93
same,Activity,[12],Antagonist
same,Activity,[13],0.42
same,Activity,[14],0.14
same,Activity,[15],inactive
same,Relative potency,[16],2.08
CC12CCC(=O)C=C1C=CC1C2C=CC2(C)C1CC[C@@]21CCC(=O)O1 (some centres not stated),Activity,[3],inactive
same,RBA,[5],64%
same,RBA,Rattus norvegicus,4.7%
same,RBA,[6],70%
same,Activity,[12],Antagonist
same,Activity,[17],1
same,Activity,[15],inactive
same,Relative potency,[16],2
CC12CCC(=O)C=C1CCC1C2C=CC2(C)C1CC[C@@]21CCC(=O)O1 (some centres not stated),RBA,[5],440%
same,RBA,Rattus norvegicus,53%
same,RBA,[6],570%
same,Activity,[7],inactive
same,Relative potency,[18],177
same,Activity,[19],Agonist
C[C@]12CC[C@@H]3C4CCC(=O)C=C4CC[C@H]3[C@@H]1CC[C@@H]2C(=O)CO (some centres not stated),Relative activity,[1],1.5
same,relative binding affinity (RBA),[20],170
C[C@]12C[C@H](O)[C@H]3[C@@H](CCC4=CC(=O)CC[C@@]43C)[C@@H]1CC[C@@H]2C(=O)CO,Relative activity,[1],0.14
same,RBA,[2],14%
